Activity calls are given as the source filed them. No cut-off for these calls is given here.

In ChEMBL document CHEMBL4433210, “Synthesis and Evaluation of Bifunctional Aminothiazoles as Antiretrovirals Targeting the HIV-1 Nucleocapsid Protein” (ACS Med Chem Lett, 2019) one finds Activity data, which are given here for 1 compound.

Test [1] concerns Human immunodeficiency virus 1. In words: Antiviral activity against wild-type HIV1 NL4-3 infected infected in human MT2 cells assessed as reduction in HIV1 intracellular genomic RNA level at 1 uM and measured after 30 hrs post infection by TaqMan probe based RT-PCR analysis. It is filed as functional, organism-based. An outline of the steps: (§1)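 MT-2 cells were infected with NL4-3 at MOI 0.1 and incubated with test or reference agents at 20, 5 or 1 μM. Real-time PCR measured integrated HIV-1 DNA and intracellular and extracellular genomic HIV-1 RNA at 30 h post-infection. Levels are expressed as a percentage of the no-drug control culture.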
On the technique in general: Real-time PCR tracks product formation cycle by cycle.

Test [2] deals with Human immunodeficiency virus 1. The experiment in a line: Antiviral activity against wild-type HIV1 NL4-3 infected infected in human MT2 cells assessed as reduction in HIV1 extracellular genomic RNA level at 1 uM and measured after 30 hrs post infection by TaqMan probe based RT-PCR analysis. It is filed as functional, organism-based. An outline of the steps: as §1

Take `Cc1cc(/C=C/C#N)cc(C)c1Nc1ccnc(Nc2ccc(C#N)cc2)n1`: the result in test [1] and in test [2] was Active.
